Experimental data from different studies.
Target: Serine/threonine-protein kinase TAO3 (TAOK3, Homo sapiens, UniProt Q9H2K8)
Sequence (Q9H2K8 1-898, as in one of the studies): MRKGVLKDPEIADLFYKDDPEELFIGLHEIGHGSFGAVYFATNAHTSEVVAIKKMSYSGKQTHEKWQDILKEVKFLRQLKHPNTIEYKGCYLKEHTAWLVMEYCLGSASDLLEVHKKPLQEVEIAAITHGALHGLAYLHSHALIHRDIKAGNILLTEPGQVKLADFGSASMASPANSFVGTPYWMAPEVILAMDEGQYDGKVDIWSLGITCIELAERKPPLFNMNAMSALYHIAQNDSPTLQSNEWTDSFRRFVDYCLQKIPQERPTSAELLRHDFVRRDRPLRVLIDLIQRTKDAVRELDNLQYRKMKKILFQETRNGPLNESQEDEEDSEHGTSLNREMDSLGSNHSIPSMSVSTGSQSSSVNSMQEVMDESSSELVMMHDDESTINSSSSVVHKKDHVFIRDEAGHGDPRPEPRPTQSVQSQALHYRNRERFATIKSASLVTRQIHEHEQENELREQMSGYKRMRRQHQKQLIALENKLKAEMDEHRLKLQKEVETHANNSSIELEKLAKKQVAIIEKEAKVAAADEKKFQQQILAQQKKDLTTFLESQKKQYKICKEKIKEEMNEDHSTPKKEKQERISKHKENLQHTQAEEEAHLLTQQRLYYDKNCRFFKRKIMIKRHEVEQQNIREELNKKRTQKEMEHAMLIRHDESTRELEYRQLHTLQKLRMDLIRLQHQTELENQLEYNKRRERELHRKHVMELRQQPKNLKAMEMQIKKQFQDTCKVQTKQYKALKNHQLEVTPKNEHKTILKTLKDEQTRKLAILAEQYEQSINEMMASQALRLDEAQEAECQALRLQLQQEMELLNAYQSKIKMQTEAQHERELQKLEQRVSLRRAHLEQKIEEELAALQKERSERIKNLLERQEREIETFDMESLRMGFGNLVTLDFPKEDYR

| SMILES | assay | setting | quantity | result |
| --- | --- | --- | --- | --- |
| Cc1nn(C)cc1-c1nc2c(N3CCN(Cc4ccc(Cl)cc4)CC3)c(Cl)cnc2[nH]1 | binding, competition with immobilised ligand | 1 µM | remaining binding | 87% |
| Cn1cncc1[C@](O)(COc1ccc(C#N)cc1-c1ccc(OC(F)(F)F)cc1)c1ccc(C#N)cc1 | cell-free assay, competition with immobilised ligand | 1 µM | remaining binding | 87% |
| CC(C)(C)c1cc(C=C(C#N)C#N)cc(Br)c1O | enzyme activity, inhibitor | 0.5 µM | remaining activity | 122% |
| Nc1ncc(-c2nc(N3CCOCC3)nc(N3CCOCC3)n2)c(C(F)F)n1 | binding, competition with immobilised ligand | 10 µM | remaining binding | 70% |
| N#CC1(c2ccccn2)CCN(Cc2cc(C(=O)O)c(=O)n3ccccc23)CC1 | cell-free assay, competition with immobilised ligand | 1 µM | remaining binding | 78% |
| Cn1cc(-c2cc(F)cc(N3CCn4c(cc5c4CCCC5)C3=O)c2CO)cc(Nc2ccc(N3CCN(C4COC4)CC3)cn2)c1=O | enzyme activity, inhibitor | 0.1 µM | inhibition | -6% |
| O=c1[nH]c2ccccc2n1C1CCN(Cc2ccc(-c3[nH]c4cc5ncnc5cc4nc3-c3ccccc3)cc2)CC1 | cell-free assay | 0.5 µM | remaining signal | 111% |
| COc1ncccc1-c1cnn2ccc(N3CCN(C(=O)OC(C)C)CC3)nc12 | binding, competition with immobilised ligand | 1 µM | remaining binding | 75% |
| Cn1cc(-c2cccc(N3CCc4c(sc5c4CC(C)(C)C5)C3=O)c2CO)cc(Nc2ccncn2)c1=O | enzyme activity, inhibitor | 1 µM | inhibition | 1% |
